Assay results published in paper PMC3005096 (Steroids, 2010).
Where two headings read alike, the source gives them in different places.

Columns and labels:
HaCaT keratinocytes = experiment: Proliferation of HaCaT keratinocytes; type: cell-based, human; conditions: for EC50: read-out: EC50, inhibition of proliferation
SKMEL-188 cells = experiment: [3H]-thymidine incorporation; type: cell-based, human; conditions: SKMEL-188, 72 h, [3H]-thymidine last 4 h
Summary of the method: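 SKMEL-188 cells were grown in Ham's F-10 with 5% charcoal-treated FBS and synchronized at G0/G1 in serum-free medium. Compounds were added in fresh medium with 5% charcoal-treated FBS for 72 h. [3H]-thymidine (88.0 Ci/mmol) was present at 0.5 μCi/ml final for the last 4 h. Cells were precipitated with 10% TCA and counted by liquid scintillation. Mean ± SD, n=4; one-way ANOVA and t-test.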

VDR-EGFP fusion protein = target: T1, VDR-EGFP fusion protein (Homo sapiens, UniProt P11473); experiment: VDR translocation into the nucleus; type: cell-based; conditions: SKMEL-188 transduced with pLenti-CMV-VDR-EGFP, 10 nM, 90 min
T1 sequence (P11473 1-427): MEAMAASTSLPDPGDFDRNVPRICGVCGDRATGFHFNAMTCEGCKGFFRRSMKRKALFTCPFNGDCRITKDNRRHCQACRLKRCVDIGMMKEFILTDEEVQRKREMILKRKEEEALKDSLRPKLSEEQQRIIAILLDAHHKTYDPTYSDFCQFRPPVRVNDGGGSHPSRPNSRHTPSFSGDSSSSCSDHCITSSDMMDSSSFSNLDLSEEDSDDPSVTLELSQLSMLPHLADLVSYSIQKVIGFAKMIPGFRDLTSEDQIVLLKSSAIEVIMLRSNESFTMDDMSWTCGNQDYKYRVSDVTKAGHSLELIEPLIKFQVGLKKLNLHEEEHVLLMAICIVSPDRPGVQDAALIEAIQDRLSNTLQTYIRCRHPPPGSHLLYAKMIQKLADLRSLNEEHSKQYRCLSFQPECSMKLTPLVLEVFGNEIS
Summary of the method: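 SKMEL-188 cells were stably transduced with a lentiviral CMV-driven VDR-EGFP fusion construct (10 MOI, 6 μg/ml polybrene). They were exposed to compound for 90 min, fixed in 4% paraformaldehyde, mounted and examined by fluorescence microscopy. In at least 10 fields, cells with fluorescent nuclei were counted and expressed as % of total cells. Student's t-test.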

melanoma SKMEL-188 = experiment: Colony forming assay; type: cell-based, human; conditions: SKMEL-188, 0.1, 10 and 1000 nM, 6-10 days
Summary of the method: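 SKMEL-188 cells were plated at 500 cells/well in 12-well plates in F10 medium with charcoal-stripped FBS and antibiotic-antimycotic, at 37°C in 5% CO2. They were treated at 0.1, 10 and 1000 nM, with matched ethanol dilution as vehicle control, and grown 6–10 days. Colonies were stained with 0.1% […], then counted and sized from photographs. CFU = colonies/cells plated ×100. Mean ± SEM, n=3 or 4.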

[1] = test system: AbC1 cell line derived from Bomirski hamster melanoma; experiment: [3H]-thymidine incorporation; type: cell-based

| Structure (SMILES) | EC50 (HaCaT keratinocytes; Homo sapiens) [nM] | inhibition of DNA synthesis (SKMEL-188 cells) | translocation of VDR-GFP fusion protein into the nucleus (VDR-EGFP fusion protein) | effect on proliferation of HaCaT cells (HaCaT keratinocytes) | inhibition of colony formation (melanoma SKMEL-188) | EC50 (HaCaT keratinocytes) [nM] | inhibition of DNA synthesis [1] |
| --- | --- | --- | --- | --- | --- | --- | --- |
| C=C1/C(=C\C=C2/CCC[C@]3(C)[C@@H]([C@H](C)CCCC(C)(C)O)CC[C@@H]23)C[C@@H](O)C[C@@H]1O [1,25(OH)2D3, reference compound] | 180 | – | – | – | – | – | – |
| C[C@]12CC[C@H]3C(=CC=C4C[C@@H](O)CC[C@@]43C)[C@@H]1CC[C@@H]2C(=O)CO [21(OH)7DHP, 3β, 21-Dihydroxypregna-5,7-dien-20-one] | > 1000 | inhibited DNA synthesis | induced translocation | no effect | – | – | – |
| C=C1CC[C@H](O)C/C1=C/C=C1\CCC[C@]2(C)[C@@H](C(=O)CO)CC[C@@H]12 [21(OH)pD, (5Z,7E)-3β,21-Dihydroxy-9,10-secopregna-5,7,10(19)-trien-20-one] | – | inhibited DNA synthesis | efficient translocation | – | best inhibition | 40 | – |
| C[C@]12CC[C@@H]3C(=CC=C4C[C@@H](O)CC[C@]43C)[C@@H]1CC[C@@H]2C(=O)CO [21(OH)pL, 3β,21-Dihydroxy-9β,10α-pregna-5,7-dien-20-one] | > 1000 | highest inhibitory potency | significantly lower | no effect | less potent inhibitory effect | – | efficiently inhibited DNA synthesis |
